Data set [1] in a line: Half-life in male rat. It is filed as ADME, organism-based. The following applies: in vivo. A digest of the protocol:
(§1)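 Single oral dose of 15 mg/Kg to rats, with compound dissolved in 50% PEG solution.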

The nature of data set [2]: Cmax in male rat. It is filed as ADME, organism-based. The note with it: in vivo. A digest of the protocol:
as §1

Data set [3] is described as follows: Tmax in male rat. The following applies: in vivo. The format is ADME, organism-based. The method in brief: as §1
The nature of data set [4]: Area under curve was determined in male rat. The format is ADME, organism-based. The note with it: in vivo. The method in brief:
as §1

For data set [5], the system named is Enterococcus faecalis. The data set can be described thus: In vitro antibacterial activity against Enterococcus faecalis C6291 (E. f. 1). It is filed as functional. The method in brief: (§2)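 MIC by agar dilution on Mueller–Hinton agar, inoculum 10⁴ CFU/spot. Reported in μg/mL.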
Data set [6] has as its system Enterococcus faecalis. The data set can be described thus: In vitro antibacterial activity against Enterococcus faecalis C6301 (E. f. 1). The format is functional. A digest of the protocol:
as §2

Data set [7] relates to Staphylococcus epidermidis. Briefly: In vitro antibacterial activity against Staphylococcus epidermis ATCC 1228. The format is functional. A digest of the protocol: as §2
For data set [8], the system named is Staphylococcus epidermidis. Briefly: In vitro antibacterial activity against Staphylococcus epidermis C2235. The format is functional. A digest of the protocol: as §2
The subject of data set [9] is Staphylococcus aureus. Briefly: In vitro antibacterial activity against Staphylococcus aureus. It is filed as functional.
Data set [10] deals with Staphylococcus aureus. Briefly: In vitro antibacterial activity against ciprofloxacin-resistant Staphylococcus aureus (CRSA). It is filed as functional.
Data set [11] relates to Staphylococcus aureus. The data set can be described thus: In vitro antibacterial activity against methicillin-resistant Staphylococcus aureus (MRSA). The format is functional.
The subject of data set [12] is Staphylococcus aureus. Briefly: In vitro antibacterial against methicillin-susceptible Staphylococcus aureus (MSSA). The format is functional.
Data set [13] deals with Streptococcus pyogenes. The data set can be described thus: In vitro antibacterial activity against Streptococcus pyogenes C6003.
Data set [14] relates to Streptococcus pyogenes. The data set can be described thus: In vitro antibacterial activity against Streptococcus pyogenes ATTCC8668.
The test system of a further data set is Enterococcus faecium. Briefly: In vitro antibacterial activity against vancomycin-resistant Enterococcus faecium C6487.
A short description of data set [15]: In vivo activity against Staphylococcus aureus when administered orally for 1 hr in rat at a dose of 15 mg/kg. The note with it: po. It is filed as ADME, organism-based. Also noted: dose 15 mg/kg, route oral.

Structures are written as SMILES. ≈ marks a conversion by molar mass, not a printed value.

With `CC(=O)NC[C@H]1CN(c2ccc(N3CCC(=CC#N)CC3)c(F)c2)C(=O)O1`, in data set [1], the half-life – broadly, the time needed for the level to fall by half in the phase considered – was 8.14 h. For the same compound, the Cmax (as a rule, the highest concentration seen after dosing) in data set [2] was determined as 1320 ng/mL. Besides, the Tmax (as a rule, the time from dosing to the highest level) in data set [3] came to 0.5 h. The AUC (usually the area under the concentration-time curve, a measure of exposure) in [4] worked out at 6810 ng·h/mL. The MIC (usually the least concentration at which growth counts as inhibited) stood at 2 µg/mL (≈ 5.37 µM) against Enterococcus faecalis [5]; 2 µg/mL (≈ 5.37 µM) in the data set on Enterococcus faecalis [6]; 0.5 µg/mL (≈ 1.34 µM) in data set [7]; 1 µg/mL (≈ 2.69 µM) in data set [8]; 2 µg/mL (≈ 5.37 µM) in the data set with Staphylococcus aureus [9]; 2 µg/mL (≈ 5.37 µM) in the data set with Staphylococcus aureus [10]. Also, the minimal inhibitory concentration (MIC) with Staphylococcus aureus [11] amounted to 1 µg/mL (≈ 2.69 µM); against Staphylococcus aureus [12], 4 µg/mL (≈ 10.7 µM); with Streptococcus pyogenes [13], 2 µg/mL (≈ 5.37 µM); in the data set on Streptococcus pyogenes [14], 0.5 µg/mL (≈ 1.34 µM); with Enterococcus faecium, 4 µg/mL (≈ 10.7 µM).
As to `CC(=O)NC[C@H]1CN(c2ccc(N3CCOCC3)c(F)c2)C(=O)O1` [LINEZOLID], the concentration in [2] peaked (Cmax) at 1390 ng/mL. The compound further had a half-life in [15] of 3.09 h. In data set [3], the time to peak (Tmax) is 0.333 h. Further, the AUC in [4] was determined as 4240 ng·h/mL. The minimum inhibitory concentration (MIC) was determined as 0.5 µg/mL (≈ 1.48 µM) in [7], 2 µg/mL (≈ 5.93 µM) in data set [8] and 0.5 µg/mL (≈ 1.48 µM) in the data set on Streptococcus pyogenes [14].
Regarding `CCOC(=O)C(C)=C1CCN(c2ccc(N3C[C@H](CNC(C)=O)OC3=O)cc2F)CC1`, the minimum inhibitory concentration (MIC) in the data set with Enterococcus faecalis [5] amounted to 8 µg/mL (≈ 18.5 µM); with Enterococcus faecalis [6], 8 µg/mL (≈ 18.5 µM); in [7], 4 µg/mL (≈ 9.23 µM); in [8] it was 8 µg/mL (≈ 18.5 µM); in the data set on Staphylococcus aureus [9], 16 µg/mL (≈ 36.9 µM); in the data set on Staphylococcus aureus [10], 8 µg/mL (≈ 18.5 µM). Besides, the minimum inhibitory concentration (MIC) amounted to 8 µg/mL (≈ 18.5 µM) against Staphylococcus aureus [11]; 16 µg/mL (≈ 36.9 µM) against Staphylococcus aureus [12]; 16 µg/mL (≈ 36.9 µM) with Streptococcus pyogenes [13]; 4 µg/mL (≈ 9.23 µM) in the data set with Streptococcus pyogenes [14]; 8 µg/mL (≈ 18.5 µM) against Enterococcus faecium.
Turning to `C/C(S)=N/C[C@H]1CN(c2ccc(N3CCC(=CC#N)CC3)c(F)c2)C(=O)O1`, the MIC stood at 1 µg/mL (≈ 2.57 µM) against Enterococcus faecalis [5]; 1 µg/mL (≈ 2.57 µM) against Enterococcus faecalis [6]; 0.5 µg/mL (≈ 1.29 µM) in data set [7]; 0.5 µg/mL (≈ 1.29 µM) in [8]; 2 µg/mL (≈ 5.15 µM) in the data set with Staphylococcus aureus [9]; 2 µg/mL (≈ 5.15 µM) against Staphylococcus aureus [10]. Besides, the minimal inhibitory concentration (MIC) turned out to be 2 µg/mL (≈ 5.15 µM) in the data set with Staphylococcus aureus [11]; 2 µg/mL (≈ 5.15 µM) in the data set on Staphylococcus aureus [12]; 0.25 µg/mL (≈ 0.644 µM) in the data set on Streptococcus pyogenes [13]; 0.5 µg/mL (≈ 1.29 µM) in the data set with Streptococcus pyogenes [14]; 0.5 µg/mL (≈ 1.29 µM) with Enterococcus faecium.
Regarding `CC(=O)NC[C@H]1CN(c2ccc(N3CCC(=C(C#N)C#N)CC3)c(F)c2)C(=O)O1`, the MIC came to 4 µg/mL (≈ 10.1 µM) with Enterococcus faecalis [5]; 2 µg/mL (≈ 5.03 µM) with Enterococcus faecalis [6]; 1 µg/mL (≈ 2.52 µM) in data set [7]; 2 µg/mL (≈ 5.03 µM) in data set [8]; 2 µg/mL (≈ 5.03 µM) against Staphylococcus aureus [9]; 4 µg/mL (≈ 10.1 µM) in the data set with Staphylococcus aureus [10]. Also, the minimal inhibitory concentration (MIC) with Staphylococcus aureus [11] is 2 µg/mL (≈ 5.03 µM); in the data set on Staphylococcus aureus [12] it was 4 µg/mL (≈ 10.1 µM); in the data set on Streptococcus pyogenes [13], 4 µg/mL (≈ 10.1 µM); in the data set with Streptococcus pyogenes [14] it was 1 µg/mL (≈ 2.52 µM); with Enterococcus faecium, 4 µg/mL (≈ 10.1 µM).
